Measurements taken from ChEMBL document CHEMBL2146466, “Evaluation of dimerization-inhibitory activities of cyclic peptides containing a β-hairpin loop sequence of the EGF receptor” (2012).
Activity calls are given as the source filed them. The calls are words filed in the database; no cut-off is given here. Where a SMILES comes first, the peptide text is derived from it.

Key:
[1] = target: Epidermal growth factor receptor (Homo sapiens) (UniProt P00533); test: Inhibition of human recombinant EGF receptor autophosphorylation expressed in A431 cells at 10 uM after 5 mins by immunoblotting analysis; assay type: cell-based; details: A-431
Sequence of Epidermal growth factor receptor (Homo sapiens) (P00533 whole entry): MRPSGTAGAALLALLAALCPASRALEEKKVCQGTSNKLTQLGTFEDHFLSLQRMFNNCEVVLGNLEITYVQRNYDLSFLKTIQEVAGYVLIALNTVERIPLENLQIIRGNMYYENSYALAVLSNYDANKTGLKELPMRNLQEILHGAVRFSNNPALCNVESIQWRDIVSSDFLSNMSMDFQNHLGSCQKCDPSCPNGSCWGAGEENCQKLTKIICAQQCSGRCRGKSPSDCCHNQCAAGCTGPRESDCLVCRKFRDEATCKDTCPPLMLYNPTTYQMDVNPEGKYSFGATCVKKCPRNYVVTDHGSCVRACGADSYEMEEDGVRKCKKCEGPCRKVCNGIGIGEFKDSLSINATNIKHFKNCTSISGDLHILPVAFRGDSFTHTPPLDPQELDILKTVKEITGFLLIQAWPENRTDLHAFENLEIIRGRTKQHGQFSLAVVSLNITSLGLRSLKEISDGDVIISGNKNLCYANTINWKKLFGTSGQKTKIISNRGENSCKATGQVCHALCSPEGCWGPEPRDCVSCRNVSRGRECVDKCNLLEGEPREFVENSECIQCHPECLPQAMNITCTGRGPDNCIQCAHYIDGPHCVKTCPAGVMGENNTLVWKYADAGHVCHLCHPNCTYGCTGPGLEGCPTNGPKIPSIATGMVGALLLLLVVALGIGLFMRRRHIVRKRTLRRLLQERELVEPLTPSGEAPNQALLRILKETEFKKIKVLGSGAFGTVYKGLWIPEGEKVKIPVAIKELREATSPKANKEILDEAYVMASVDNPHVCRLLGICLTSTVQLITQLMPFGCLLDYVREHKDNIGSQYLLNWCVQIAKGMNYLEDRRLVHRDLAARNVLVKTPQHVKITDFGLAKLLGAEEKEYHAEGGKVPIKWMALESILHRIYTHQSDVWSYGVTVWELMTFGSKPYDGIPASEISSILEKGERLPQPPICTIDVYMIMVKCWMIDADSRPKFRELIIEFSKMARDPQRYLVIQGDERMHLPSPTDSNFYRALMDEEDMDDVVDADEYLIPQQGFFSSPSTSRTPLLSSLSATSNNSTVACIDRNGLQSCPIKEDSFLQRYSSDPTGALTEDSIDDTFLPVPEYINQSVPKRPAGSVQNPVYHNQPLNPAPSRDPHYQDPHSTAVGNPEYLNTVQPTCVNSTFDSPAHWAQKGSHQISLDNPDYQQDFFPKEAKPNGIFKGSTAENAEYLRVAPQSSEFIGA
Outline: (§1)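 A431 cells were seeded at 1×10^4/well, grown 4 days, then starved 24 h in serum-free medium with 1 mg/mL BSA. Cells were given peptide or PBS for 1 h at 37 °C, then 100 ng/mL human EGF for 5 min. Lysates in NP-40 buffer were diluted to 500 µg/mL protein and run on SDS-PAGE. Blots were probed with anti-EGFR pY1068, then stripped and re-probed for total EGFR. Mean of two independent experiments in duplicate.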

A-431 = test: Antiproliferative activity against human A431 cells at 10 uM after 3 days by WST-8 assay; assay type: functional; details: A-431, 72 h
Outline: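 A431 cells in DMEM with 10% FBS were seeded at 5×10^3 cells/well and grown 24 h at 37 °C, 5% CO₂. Peptide at 10 µM, or distilled water as the 100% growth control, was added and cells were re-incubated 24 h for three consecutive days. WST-8 was then added for 90 min and absorbance read at 450 nm (reference 655 nm). Six replicate wells, three independent repeats; mean ± SD.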

[2] = target: Epidermal growth factor receptor (Homo sapiens) (UniProt P00533); test: Human recombinant EGF receptor dimer amount expressed in A431 cells at 10 uM after 10 mins by immunoblotting analysis relative to control; details: A-431
[3] = target: Epidermal growth factor receptor (Homo sapiens) (UniProt P00533); test: Inhibition of human recombinant EGF receptor autophosphorylation expressed in A431 cells at 1 nM after 5 mins by immunoblotting analysis; assay type: cell-based; details: A-431; outline: as §1
[4] = target: Epidermal growth factor receptor (Homo sapiens) (UniProt P00533); test: Inhibition of human recombinant EGF receptor dimerization expressed in A431 cells at 10 uM after 10 mins by immunoblotting analysis relative to CYNPTTYQMC; assay type: cell-based; details: A-431
[5] = target: Epidermal growth factor receptor (Homo sapiens) (UniProt P00533); test: Inhibition of human recombinant EGF receptor dimerization expressed in A431 cells at 10 uM after 10 mins by immunoblotting analysis relative to control; assay type: cell-based; details: A-431
Outline: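 Confluent A431 cells were solubilized in 20 mM HEPES pH 7.4 with 1% Triton X-100, 10% glycerol, 1 mM EGTA and 1 mM PMSF, and the extract was spun at 250,000×g. Supernatant at 2 µg/µL protein was pre-treated 60 min with 10 µM peptide, then given 0.21 µM human EGF for 10 min. Cross-linking was with 1 mM BS³ for 10 min, quenched with glycine. Dimer and monomer were resolved by SDS-PAGE and anti-EGFR immunoblot, with ECL quantification. Dimer without peptide was set to 1.0; mean ± SD of at least three experiments in duplicate.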

Molecule	inhibition [1]	cell proliferation (% of vehicle) at 10 µM (A-431) [%]	residual activity [2] [%]	inhibition [3] [%]	inhibition [4] [%]	inhibition [5]
CSCC[C@H]1NC(=O)[C@H](N)CSSC[C@H](C(=O)O)NC(=O)[C@@H](Cc2ccc(O)cc2)NC(=O)[C@@H](CC(N)=O)NC(=O)[C@H]2CCCN2C(=O)[C@@H]([C@H](C)O)NC(=O)[C@@H]([C@H](C)O)NC(=O)[C@@H](Cc2ccc(O)cc2)NC(=O)[C@@H](CCC(N)=O)NC1=O	70%	81	68	45		
CSCC[C@@H]1NC(=O)[C@H](CCC(N)=O)NC(=O)[C@H](Cc2ccc(O)cc2)NC(=O)[C@H]([C@@H](C)O)NC(=O)[C@H]([C@@H](C)O)NC(=O)[C@@H]2CCCN2C(=O)[C@H](CC(N)=O)NC(=O)[C@H](Cc2ccc(O)cc2)NC(=O)[C@@H](N)CSSC[C@@H](C(=O)O)NC1=O	Active	84	69			
CSCC[C@@H]1NC(=O)[C@H](CCC(N)=O)NC(=O)[C@H](Cc2ccc(O)cc2)NC(=O)[C@@H]2CSSC[C@H](NC(=O)[C@H](Cc3ccc(O)cc3)NC(=O)[C@@H](N)CSSC[C@@H](C(=O)O)NC1=O)C(=O)N1CCC[C@H]1C(=O)N[C@@H]([C@@H](C)O)C(=O)N2 (HELM PEPTIDE1{C.Y.C.P.T.C.Y.Q.M.C}$PEPTIDE1,PEPTIDE1,1:R3-10:R3|PEPTIDE1,PEPTIDE1,3:R3-6:R3$$$V2.0)			83		65	
CSCC[C@H](NC(=O)[C@H](CCC(N)=O)NC(=O)[C@H](Cc1ccc(O)cc1)NC(=O)[C@@H]1CSSC[C@H](NC(=O)[C@H](Cc2ccc(O)cc2)NC(=O)[C@@H](N)CC(C)C)C(=O)N2CCC[C@H]2C(=O)N[C@@H]([C@@H](C)O)C(=O)N1)C(=O)N[C@@H](CC(=O)O)C(=O)O (HELM PEPTIDE1{L.Y.C.P.T.C.Y.Q.M.D}$PEPTIDE1,PEPTIDE1,3:R3-6:R3$$$V2.0)			90		32	
CSCC[C@@H]1NC(=O)[C@H](CCC(N)=O)NC(=O)[C@H](Cc2ccc(O)cc2)NC(=O)[C@H]([C@@H](C)O)NC(=O)[C@H]([C@@H](C)O)NC(=O)[C@@H]2CCCN2C(=O)[C@H](CC(N)=O)NC(=O)[C@H](Cc2ccc(O)cc2)NC(=O)[C@@H](NC(=O)[C@H](CCSC)NC(=O)[C@H](CC(C)C)NC(=O)[C@@H]2CCCN2)CSSC[C@@H](C(=O)O)NC1=O (HELM PEPTIDE1{P.L.M.C.Y.N.P.T.T.Y.Q.M.C}$PEPTIDE1,PEPTIDE1,4:R3-13:R3$$$V2.0)						Active
H-LVYNKLTFQLEPNPHTK-OH		95				
